Reference: ChEMBL document CHEMBL2146436, “Synthesis and pharmacological investigation of azaphthalazinone human histamine H(1) receptor antagonists” (Bioorg Med Chem, 2012)

Key:
[1] = molecular target: T1, Alpha-1A adrenergic receptor (Homo sapiens, UniProt P35348); test: Antagonist activity at human adrenergic alpha1A receptor expressed in rat fibroblasts by plate-based calcium imaging; assay type: functional
T1 sequence (P35348 whole entry): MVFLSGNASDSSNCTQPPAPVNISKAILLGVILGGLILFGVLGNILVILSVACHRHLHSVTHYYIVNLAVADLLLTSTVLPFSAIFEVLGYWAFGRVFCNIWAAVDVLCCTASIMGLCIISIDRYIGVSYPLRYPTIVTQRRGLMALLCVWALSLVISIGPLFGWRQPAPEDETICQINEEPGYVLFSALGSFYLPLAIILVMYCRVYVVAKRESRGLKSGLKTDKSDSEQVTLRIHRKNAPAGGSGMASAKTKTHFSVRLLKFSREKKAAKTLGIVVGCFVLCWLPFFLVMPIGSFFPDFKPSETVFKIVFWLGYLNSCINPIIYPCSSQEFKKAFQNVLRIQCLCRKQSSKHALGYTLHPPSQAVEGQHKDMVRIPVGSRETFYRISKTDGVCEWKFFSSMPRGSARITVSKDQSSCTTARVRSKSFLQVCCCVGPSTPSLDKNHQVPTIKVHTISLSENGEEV

[2] = molecular target: T2, Alpha-1B adrenergic receptor (Homo sapiens, UniProt P35368); test: Antagonist activity at human adrenergic alpha1B receptor expressed in rat fibroblasts by plate-based calcium imaging; assay type: functional
T2 sequence (P35368 whole entry): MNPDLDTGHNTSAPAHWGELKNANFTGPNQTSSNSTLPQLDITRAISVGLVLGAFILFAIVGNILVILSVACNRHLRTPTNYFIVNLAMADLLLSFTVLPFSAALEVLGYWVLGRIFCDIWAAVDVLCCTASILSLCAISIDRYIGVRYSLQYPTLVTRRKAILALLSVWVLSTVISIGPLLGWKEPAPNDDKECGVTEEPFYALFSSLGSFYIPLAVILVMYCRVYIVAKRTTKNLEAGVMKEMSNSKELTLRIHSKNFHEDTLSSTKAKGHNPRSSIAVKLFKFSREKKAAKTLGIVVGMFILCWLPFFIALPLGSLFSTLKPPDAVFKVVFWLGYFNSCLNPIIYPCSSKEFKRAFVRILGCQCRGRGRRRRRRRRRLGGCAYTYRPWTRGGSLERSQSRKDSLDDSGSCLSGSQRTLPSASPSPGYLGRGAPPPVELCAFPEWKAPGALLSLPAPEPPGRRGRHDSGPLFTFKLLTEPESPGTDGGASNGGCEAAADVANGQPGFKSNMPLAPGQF
How it was run: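 Plate-based calcium imaging in intact Rat1 fibroblast cells expressing the α1B adrenoceptor. Antagonist affinity is expressed as pKi, with the number of determinations given.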

Histamine H1 receptor [3] = molecular target: T3, Histamine H1 receptor (Homo sapiens, UniProt P35367); test: Antagonist activity at human H1 receptor expressed in CHO cells assessed as inhibition of calcium mobilization by FLIPR assay; assay type: functional, cell-based
T3 sequence (P35367 whole entry): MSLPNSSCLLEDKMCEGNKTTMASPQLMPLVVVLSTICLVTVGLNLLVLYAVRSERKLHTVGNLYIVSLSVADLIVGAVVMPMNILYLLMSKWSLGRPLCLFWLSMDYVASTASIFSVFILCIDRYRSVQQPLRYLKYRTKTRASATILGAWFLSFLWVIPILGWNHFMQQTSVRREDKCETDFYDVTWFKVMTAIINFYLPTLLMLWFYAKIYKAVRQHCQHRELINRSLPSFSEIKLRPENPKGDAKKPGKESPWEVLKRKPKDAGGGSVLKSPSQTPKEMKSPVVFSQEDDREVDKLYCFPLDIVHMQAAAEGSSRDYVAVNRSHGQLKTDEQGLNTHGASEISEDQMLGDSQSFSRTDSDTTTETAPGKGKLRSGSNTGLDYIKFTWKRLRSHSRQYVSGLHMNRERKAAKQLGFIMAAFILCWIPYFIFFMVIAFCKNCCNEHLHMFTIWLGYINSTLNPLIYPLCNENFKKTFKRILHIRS
How it was run: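 Intact CHO cells expressing recombinant human H1 receptor were loaded with Fluo-4AM. Inhibition of agonist-induced calcium mobilisation was read in a plate-based FLIPR instrument and expressed as pKi, with the number of determinations given.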

[4] = Lipophilicity, log D of compound at pH 7.4; assay type: physicochemical; details: buffer
Histamine H3 receptor = Histamine H3 receptor (Homo sapiens, UniProt Q9Y5N1); test: Antagonist activity at human H3 receptor expressed in CHO cells assessed as inhibition of histamine-induced GTPgamma[S] binding by scintillation proximity assay; assay type: functional, cell-based
Sequence of Histamine H3 receptor (Q9Y5N1 whole entry): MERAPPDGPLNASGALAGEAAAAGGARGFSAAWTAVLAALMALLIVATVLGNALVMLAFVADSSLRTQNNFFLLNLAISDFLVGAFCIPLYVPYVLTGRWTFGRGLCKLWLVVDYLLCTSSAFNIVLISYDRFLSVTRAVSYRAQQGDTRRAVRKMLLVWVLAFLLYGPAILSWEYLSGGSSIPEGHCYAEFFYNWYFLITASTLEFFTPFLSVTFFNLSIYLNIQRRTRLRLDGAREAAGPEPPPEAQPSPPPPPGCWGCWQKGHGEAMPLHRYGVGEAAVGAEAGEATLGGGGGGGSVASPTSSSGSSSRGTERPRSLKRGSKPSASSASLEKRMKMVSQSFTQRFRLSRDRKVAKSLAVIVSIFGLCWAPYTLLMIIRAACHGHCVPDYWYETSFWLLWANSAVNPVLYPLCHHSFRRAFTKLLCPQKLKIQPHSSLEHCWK

Histamine H1 receptor [5] = molecular target: T3, Histamine H1 receptor; test: Antagonist activity against human CHO cells H1 receptor at 100 nM after 30 mins by FLIPR assay; assay type: functional, cell-based; details: read-out: pA2 (converted)
How it was run: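 Modified lower-throughput FLIPR assay in CHO cells expressing recombinant human H1. Histamine concentration–response curves were run without antagonist and with a single 100 nM antagonist concentration after 30 min incubation. EC50 values came from a four-parameter logistic fit. pA2 = log(DR−1) − log[B], where DR is the ratio of the EC50 with antagonist to the control EC50. Values are mean ± SEM, with SD given when n<3.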

CHO [6] = test: Selectivity ratio of pKi for human H3 receptor expressed in CHO cells to pKi for human H1 receptor expressed in CHO cells; assay type: cell-based
How it was run: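 Ratio of two pKi values. The H3 pKi comes from membranes of CHO cells transfected with cloned human H3 receptor, read as reduction of histamine-stimulated GTPγS binding by scintillation proximity detection. The H1 pKi comes from intact CHO cells expressing recombinant human H1, read as inhibition of agonist-induced calcium mobilisation (Fluo-4AM dye, FLIPR plate-based imaging).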

CHO [7] = test: Selectivity ratio of pKi for human H3 receptor expressed in CHO cells to pKi for human adrenergic alpha1A receptor expressed in rat fibroblast; assay type: cell-based
How it was run: (§1)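 Ratio of two pKi values. The H3 pKi comes from membranes of CHO cells transfected with cloned human H3, read as reduction of histamine-stimulated GTPγS binding by scintillation proximity detection. The α1A or α1B pKi comes from intact Rat1 fibroblast cells expressing that receptor, read by plate-based calcium imaging.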

[8] = molecular target: Voltage-gated inwardly rectifying potassium channel KCNH2 (Homo sapiens, UniProt Q12809); test: Displacement of [3H]dofetilide from human ERG
Sequence of Voltage-gated inwardly rectifying potassium channel KCNH2 (Q12809 whole entry): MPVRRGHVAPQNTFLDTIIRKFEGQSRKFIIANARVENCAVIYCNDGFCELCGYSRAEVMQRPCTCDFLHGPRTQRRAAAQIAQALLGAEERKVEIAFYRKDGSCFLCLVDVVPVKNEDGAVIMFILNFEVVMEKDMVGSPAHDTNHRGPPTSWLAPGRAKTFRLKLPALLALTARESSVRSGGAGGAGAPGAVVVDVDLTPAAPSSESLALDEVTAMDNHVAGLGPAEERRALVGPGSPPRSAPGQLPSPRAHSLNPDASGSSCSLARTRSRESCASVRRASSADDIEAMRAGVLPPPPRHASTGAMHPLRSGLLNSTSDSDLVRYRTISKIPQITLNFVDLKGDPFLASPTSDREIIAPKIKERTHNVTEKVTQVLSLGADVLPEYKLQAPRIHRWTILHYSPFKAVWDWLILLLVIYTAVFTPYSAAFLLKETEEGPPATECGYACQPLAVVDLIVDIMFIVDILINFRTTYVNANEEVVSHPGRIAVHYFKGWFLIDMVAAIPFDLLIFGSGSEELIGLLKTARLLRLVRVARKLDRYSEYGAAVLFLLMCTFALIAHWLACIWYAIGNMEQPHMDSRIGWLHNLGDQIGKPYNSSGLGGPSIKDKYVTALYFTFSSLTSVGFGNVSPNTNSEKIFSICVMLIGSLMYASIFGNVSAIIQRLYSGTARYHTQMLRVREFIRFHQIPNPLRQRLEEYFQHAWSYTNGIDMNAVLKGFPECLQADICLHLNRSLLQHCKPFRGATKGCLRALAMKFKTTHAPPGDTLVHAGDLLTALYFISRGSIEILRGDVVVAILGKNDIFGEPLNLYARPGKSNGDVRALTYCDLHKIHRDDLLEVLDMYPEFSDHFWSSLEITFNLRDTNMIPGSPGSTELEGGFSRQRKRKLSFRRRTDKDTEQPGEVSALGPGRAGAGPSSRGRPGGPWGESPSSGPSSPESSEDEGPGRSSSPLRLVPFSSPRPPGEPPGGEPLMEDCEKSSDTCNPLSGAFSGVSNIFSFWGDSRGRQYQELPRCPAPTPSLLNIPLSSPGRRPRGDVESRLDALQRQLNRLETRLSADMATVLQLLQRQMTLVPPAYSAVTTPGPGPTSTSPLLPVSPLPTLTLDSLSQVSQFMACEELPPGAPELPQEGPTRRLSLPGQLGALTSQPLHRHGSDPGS

CHO [9] = test: Selectivity ratio of pKi for human H3 receptor expressed in CHO cells to pKi for human adrenergic alpha1B receptor expressed in rat fibroblast; assay type: cell-based; how it was run: as §1

| Compound | Ki [1] | Ki [2] | Ki (Histamine H1 receptor [3]) | logD [4] | Ki (Histamine H3 receptor) | Kb (Histamine H1 receptor [5]) | Ratio pKi (CHO [6]) | Ratio pKi (CHO [7]) | IC50 [8] | Ratio pKi (CHO [9]) |
| --- | --- | --- | --- | --- | --- | --- | --- | --- | --- | --- |
| CCCCN1CCC[C@@H]1Cn1nc(Cc2ccc(Cl)cc2)c2ncccc2c1=O | 50.1 nM | 20 nM | 0.631 nM | 3.4 | 631 nM |  |  |  |  |  |
| CCCCN1CCC[C@@H]1Cn1nc(Cc2ccc(Cl)cc2)c2ccccc2c1=O |  |  | 0.912 nM | 3.1 | 437 nM | 0.0398 nM |  |  |  |  |
| COCCN1CCC[C@@H]1Cn1nc(Cc2ccc(Cl)cc2)c2ncccc2c1=O | 158 nM | 39.8 nM | 0.537 nM | 2.9 |  |  |  |  |  |  |
| CN1CCC[C@@H]1Cn1nc(Cc2ccc(Cl)cc2)c2ccccc2c1=O | 31.6 nM | 10 nM | 0.162 nM | 3 | 437 nM | 0.1 nM |  |  |  |  |
| CN1CCC[C@@H]1Cn1nc(Cc2ccc(Cl)cc2)c2ccncc2c1=O | 20 nM |  | 0.692 nM | 2.2 | 398 nM | 2.51 nM |  |  |  |  |
| COCCN1CCC[C@@H]1Cn1nc(Cc2ccc(Cl)cc2)c2cnccc2c1=O |  | 10 nM | 0.251 nM | 2.7 |  | 0.251 nM |  |  |  |  |
| COCCN1CCC[C@@H]1Cn1nc(Cc2ccc(Cl)cc2)c2ccccc2c1=O | 20 nM | 12.6 nM | 0.513 nM | 3.3 | 398 nM |  |  |  |  |  |
| CN1CCC[C@@H]1Cn1nc(Cc2ccc(Cl)cc2)c2ncccc2c1=O | 200 nM | 50.1 nM | 0.316 nM | 2.7 | 316 nM | 0.316 nM |  |  |  |  |
| CN1CCCC(n2nc(Cc3ccc(Cl)cc3)c3ccccc3c2=O)CC1 (centres undefined) [AZELASTINE] |  |  |  | 2.3 | 148 nM |  |  |  |  |  |
| CCCCN1CCC[C@@H]1Cn1nc(Cc2ccc(Cl)cc2)c2cnccc2c1=O | 6.31 nM | 7.94 nM | 0.398 nM | 3.2 | 631 nM | 0.1 nM | 2.7 | 10 | 50.1 nM | 10 |
| CN1CCC[C@@H]1Cn1nc(Cc2ccc(Cl)cc2)c2cnccc2c1=O | 12.6 nM |  | 0.347 nM | 1.9 | 398 nM | 0.316 nM |  |  |  |  |
| O=c1c2ccncc2c(Cc2ccc(Cl)cc2)nn1C[C@H]1CCCN1CCCCc1ccc(OCCCN2CCCCCC2)cc1 | 31.6 nM | 39.8 nM | 17.4 nM |  | 0.562 nM | 1 nM | 2.7 | 10 | 158 nM | 10 |
| CN1CCC[C@@H]1Cn1nc(Cc2ccc(Cl)cc2)c2nccnc2c1=O | 398 nM | 251 nM | 1.29 nM | 1.7 | 631 nM | 3.98 nM |  |  |  |  |
| CCCCN1CCC[C@@H]1Cn1nc(Cc2ccc(Cl)cc2)c2cccnc2c1=O | 100 nM | 100 nM | 0.631 nM | 2.8 | 631 nM | 0.316 nM |  |  |  |  |
| CN1CCC[C@@H]1Cn1nc(Cc2ccc(Cl)cc2)c2cccnc2c1=O | 631 nM | 158 nM | 0.355 nM | 1.7 |  | 0.501 nM |  |  |  |  |
| COCCN1CCC[C@@H]1Cn1nc(Cc2ccc(Cl)cc2)c2cccnc2c1=O | 316 nM | 316 nM | 1 nM | 2.1 | 631 nM | 0.794 nM |  |  |  |  |
| O=c1c2ccccc2c(Cc2ccc(Cl)cc2)nn1C[C@H]1CCCN1CCCCc1ccc(OCCCN2CCCCCC2)cc1 [GSK-1004723] |  |  |  | 3.2 |  |  |  |  |  |  |
